One experiment concerns SN12C. Briefly: Growth inhibition of human SN12C cells. It counts as functional. An outline of the steps: (§1)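 Tested at the NCI in its human disease-oriented in vitro screen of 60 tumour cell lines, following the Monks et al. methods. Activity is expressed as GI50, given as log molar values.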
The next experiment relates to TK-10. Briefly: Growth inhibition of human TK10 cells. Format: functional. In outline: as §1
In the next experiment the test system is XF498. Nature of the experiment: Growth inhibition of human XF498 cells. It counts as functional. In outline:
as §1

A further experiment relates to SR. Briefly: Growth inhibition of human SR cells. Format: functional. An outline of the steps:
as §1

For another experiment, the system named is NCI-H460. Nature of the experiment: Growth inhibition of human NCI-H460 cells. It counts as functional.
For another experiment, the system named is UO-31. Briefly: Growth inhibition of human UO31 cells. Format: functional. In outline:
as §1

The next experiment concerns SNB-75. Briefly: Growth inhibition of human SNB75 cells. It counts as functional. An outline of the steps: as §1
Another experiment relates to HT-29. Briefly: Growth inhibition of human HT29 cells. Format: functional.
In another experiment the test system is KM12. Briefly: Growth inhibition of human KM12 cells. Format: functional.
The subject of another experiment is HCT-116. Nature of the experiment: Growth inhibition of human HCT116 cells. It counts as functional.
The nature of experiment [1]: Growth inhibition of human DMS144 cells. It counts as functional.
A further experiment deals with M14. Briefly: Growth inhibition of human M14 cells. Format: functional.
The next experiment deals with SK-MEL-2. Nature of the experiment: Growth inhibition of human SK-MEL-2 cells. Format: functional. In outline: as §1
Another experiment concerns NCI-H226. Nature of the experiment: Growth inhibition of human NCI-H226 cells. It counts as functional.
A short description of experiment [2]: Growth inhibition of human OVACR8 cells. It counts as functional.
A short description of experiment [3]: Growth inhibition of human OVACR5 cells. Format: functional.
The next experiment deals with HCT-15. Nature of the experiment: Growth inhibition of human HCT15 cells. Format: functional.
The test system of another experiment is M19-MEL. Nature of the experiment: Growth inhibition of human M19-MEL cells. It counts as functional.
In a further experiment the test system is SK-OV-3. Nature of the experiment: Growth inhibition of human SK-OV-3 cells. Format: functional. An outline of the steps:
as §1

Another experiment has as its system SW-620. Briefly: Growth inhibition of human SW620 cells. Format: functional. An outline of the steps: as §1
Another experiment deals with A549. Nature of the experiment: Growth inhibition of human A549 cells. Format: functional.
Another experiment deals with SF-539. Briefly: Growth inhibition of human SF539 cells. Format: functional. In outline: as §1
The subject of a further experiment is HOP-62. Nature of the experiment: Growth inhibition of human HOP62 cells. Format: functional.
A further experiment has as its system U-251. Briefly: Growth inhibition of human U251 cells. It counts as functional. In outline:
as §1

In a further experiment the test system is Malme-3M. Nature of the experiment: Growth inhibition of human MALME-3M cells. It counts as functional.
Experiment [4] is described as follows: Growth inhibition of human HL60(TB) cells. Format: functional, HL-60(TB). The conditions noted are these: HL-60.
The next experiment has as its system NCI-H522. Nature of the experiment: Growth inhibition of human NCI-H522 cells. It counts as functional.
In a further experiment the test system is SK-MEL-5. Nature of the experiment: Growth inhibition of human SK-MEL-5 cells. Format: functional. Particulars: for EC50: read-out: ED50 (the source's name). An outline of the steps:
as §1

A further experiment concerns HCC 2998. Briefly: Growth inhibition of human HCC2998 cells. It counts as functional.
Experiment [5] can be described thus: Growth inhibition of human LXFL529 cells. Format: functional. Particulars: LXFL 529.
In the next experiment the test system is COLO 205. Nature of the experiment: Growth inhibition of human COLO205 cells. Format: functional. Particulars: for EC50: read-out: ED50 (the source's name).
The subject of a further experiment is KM-20L2. Nature of the experiment: Growth inhibition of human KM20L2 cells. It counts as functional.
The test system of a further experiment is DMS-273. Briefly: Growth inhibition of human DMS273 cells. Format: functional.
The test system of another experiment is HOP-92. Briefly: Growth inhibition of human HOP92 cells. Format: functional.
The subject of a further experiment is 786-0. Nature of the experiment: Growth inhibition of human 786-0 cells. Format: functional.
The test system of the next experiment is LOX IMVI. Nature of the experiment: Growth inhibition of human LOX IMVI cells. Format: functional.
For the next experiment, the system named is MOLT-4. Nature of the experiment: Growth inhibition of human MOLT4 cells. Format: functional.
In a further experiment the test system is CCRF-CEM. Briefly: Growth inhibition of human CCRF-CEM cells. It counts as functional.
In the next experiment the test system is UACC-62. Nature of the experiment: Growth inhibition of human UACC62 cells. It counts as functional. An outline of the steps:
as §1

The test system of another experiment is K562. Briefly: Growth inhibition of human K562 cells. Format: functional.
For the next experiment, the system named is IGROV-1. Nature of the experiment: Growth inhibition of human IGROV1 cells. Format: functional.
The next experiment has as its system SK-MEL-28. Nature of the experiment: Growth inhibition of human SK-MEL-28 cells. Format: functional. An outline of the steps:
as §1

Experiment [6] is described as follows: Growth inhibition of human RPMI8266 cells. Format: functional.
The nature of experiment [7]: Growth inhibition of human […] cells. It counts as functional.
Another experiment concerns NCI-H322M. Briefly: Growth inhibition of human NCI-H322M cells. Format: functional.
The subject of another experiment is SNB-19. Briefly: Growth inhibition of human SNB19 cells. It counts as functional. In outline:
as §1

Another experiment relates to ACHN. Nature of the experiment: Growth inhibition of human ACHN cells. Format: functional.
In the next experiment the test system is DLD-1. Nature of the experiment: Growth inhibition of human DLD1 cells. It counts as functional.
The next experiment deals with SF-268. Nature of the experiment: Growth inhibition of human SF268 cells. It counts as functional. An outline of the steps: as §1
The subject of another experiment is HCT-8. Briefly: Growth inhibition of human HCT8 cells. Format: functional. The conditions noted are these: read-out: ED50 (the source's name). An outline of the steps:
(§2)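 In-house cytotoxicity assay following an NCI protocol, run on a panel of human tumour lines: KB nasopharyngeal epidermoid carcinoma and HCT-8 ileocecal adenocarcinoma. Potency is reported as ED50 in µg/mL.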

The next experiment has as its system KB. Nature of the experiment: Growth inhibition of human KB cells. Particulars: read-out: ED50 (the source's name). Format: functional. In outline:
as §2

A further experiment deals with HOP-18. Briefly: Growth inhibition of human HOP18 cells. It counts as functional.

The values that follow come from ChEMBL document CHEMBL1142636 (2000).

Values after ≈ are worked out from the molar mass of the structure shown.

As for `COc1cc(Cc2c(C)cc(OC)c3[nH]c4ccccc4c23)cc2c1[nH]c1ccccc12`, the GI50 was 6.46 µM with SN12C; 12 µM in the experiment with TK-10; 6.03 µM in the experiment on XF498; 7.76 µM with SR; 5.13 µM with NCI-H460; 6.03 µM with UO-31. The GI50 in the experiment on SNB-75 was 5.75 µM; in the experiment with HT-29 it was 7.76 µM; in the experiment on KM12, 5.37 µM; in the experiment on HCT-116 it was 9.12 µM; in [1], 10.5 µM; with M14, 5.13 µM. Moreover, the GI50 in the experiment on SK-MEL-2 is 3.98 µM; in the experiment with NCI-H226, 4.68 µM; in [2], 4.57 µM; in experiment [3], 5.01 µM; in the experiment with HCT-15, 6.92 µM; with M19-MEL, 9.77 µM. In addition, the GI50 in the experiment with SK-OV-3 was 8.71 µM; in the experiment on SW-620, 8.13 µM; with A549, 5.75 µM; with SF-539, 4.57 µM; in the experiment on HOP-62 it was 5.5 µM; in the experiment on U-251, 5.01 µM. In addition, the GI50 is 4.47 µM in the experiment with Malme-3M; 7.94 µM in experiment [4]; 5.01 µM in the experiment with NCI-H522; 3.98 µM in the experiment on SK-MEL-5; 5.37 µM in the experiment with HCC 2998; 4.17 µM in experiment [5]. Moreover, the GI50 is 12 µM in the experiment on COLO 205; 5.25 µM in the experiment with KM-20L2; 7.59 µM in the experiment with DMS-273; 7.59 µM in the experiment on HOP-92; 5.37 µM in the experiment on 786-0; 3.89 µM with LOX IMVI. Also, the GI50 was 5.75 µM with MOLT-4; 8.51 µM in the experiment with CCRF-CEM; 5.62 µM with UACC-62; 7.24 µM in the experiment on K562; 9.12 µM in the experiment on IGROV-1; 8.71 µM in the experiment with SK-MEL-28. Besides, the GI50 in experiment [6] is 10 µM; in experiment [7], 5.37 µM; with NCI-H322M, 7.24 µM; in the experiment with SNB-19, 5.89 µM; with ACHN, 4.68 µM; in the experiment on DLD-1 it was 8.91 µM. Also, growth with SF-268 was halved (GI50) at 6.92 µM.
Consider `COc1cccc2c3c([nH]c12)C(=O)C=C(C)C3=O`, for which the EC50 in the experiment with HCT-8 was 5.3 µg/mL (≈ 22 µM); in the experiment with KB it was 4.95 µg/mL (≈ 20.5 µM); in the experiment with SK-MEL-5, 3.55 µg/mL (≈ 14.7 µM); in the experiment with COLO 205 it was 4.22 µg/mL (≈ 17.5 µM).
For the molecule `COc1ccc2[nH]c3c(c2c1)C(=O)C=C(C)C3=O`, the EC50 was 6.03 µg/mL (≈ 25 µM) in the experiment with HCT-8, 5.08 µg/mL (≈ 21.1 µM) in the experiment with KB, 6.22 µg/mL (≈ 25.8 µM) in the experiment on SK-MEL-5 and > 20 µg/mL in the experiment with COLO 205.
As for `CC(C)=CCCC1(C)C=Cc2c(c(C)cc3c2[nH]c2cc(O)ccc23)O1` (configuration not stated), the GI50 in the experiment on NCI-H522 was 6.76 µM; in the experiment with MOLT-4 it was 0.00324 µM; in the experiment with HOP-18 it was 7.41 µM. For the same molecule, the TGI in the experiment on MOLT-4 (read-out: pTGI) was > 25.1 µM.
As to `CC1=CC(=O)c2c([nH]c3ccc(Cl)cc23)C1=O`, the EC50 turned out to be 5.5 µg/mL (≈ 22.4 µM) with HCT-8, 3.52 µg/mL (≈ 14.3 µM) in the experiment with KB, 5.5 µg/mL (≈ 22.4 µM) with SK-MEL-5 and 4.42 µg/mL (≈ 18 µM) in the experiment with COLO 205.
`CC1=CC(=O)c2[nH]c3ccc(F)cc3c2C1=O`: the EC50 in the experiment on HCT-8 amounted to 5.88 µg/mL (≈ 25.7 µM); in the experiment on KB it was 5.25 µg/mL (≈ 22.9 µM); with SK-MEL-5, 2.51 µg/mL (≈ 11 µM); in the experiment with COLO 205 it was 9.19 µg/mL (≈ 40.1 µM).
As for `COc1cccc2c3c([nH]c12)C(=O)C(C)=CC3=O`, the EC50 was 4.7 µg/mL (≈ 19.5 µM) in the experiment on HCT-8, 0.92 µg/mL (≈ 3.81 µM) with KB, 5.5 µg/mL (≈ 22.8 µM) in the experiment with SK-MEL-5 and 5.18 µg/mL (≈ 21.5 µM) in the experiment on COLO 205.
As to `CC1=CC(=O)c2[nH]c3ccc(Cl)cc3c2C1=O`, the EC50 was 6.45 µg/mL (≈ 26.3 µM) with HCT-8, 4.39 µg/mL (≈ 17.9 µM) in the experiment on KB, 0.83 µg/mL (≈ 3.38 µM) with SK-MEL-5 and > 20 µg/mL in the experiment on COLO 205.

For orientation: GI50 means the concentration giving 50% growth inhibition.
